# Where “and” joins values, the source holds several entries; their conditions need not be identical. Identical values can stand only once.
# Tests used:
# Assay type in all cases: toxicity, cell-based
# U2OS = assay: Multiplex assay against U2OS; settings: human, number of replicates 2
# How it was run: (§1)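 Cells stained live at seeding with Hoechst33342, BioTracker Green Microtubule Cytoskeleton Dye, MitoTracker Red and Annexin V Alexa Fluor 680 were imaged on a CQ1 microscope at 37°C and 5% CO2 after compound addition. Their classification by CellPathfinder machine-learning gating ran from Hoechst high-intensity objects versus normal cells, to healthy, pyknosed or fragmented nuclei among normal cells, to mitotic or apoptotic among pyknosed cells. Tubulin, mitochondrial-mass and membrane-permeability phenotypes are per cents of healthy-nucleus cells.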
# HEK-293T = assay: Multiplex assay against HEK293T; settings: human, number of replicates 2; how it was run: as §1
# Fibroblast = assay: Multiplex assay against human fibroblast; settings: number of replicates 2; how it was run: as §1
# [1] = 12 h, 1 µM, compound concentration 1 uM
# [2] = 12 h, 10 µM, compound concentration 10 uM
# [3] = 24 h, 1 µM, compound concentration 1 uM
# [4] = 24 h, 10 µM, compound concentration 10 uM
# [5] = 48 h, 1 µM, compound concentration 1 uM
# [6] = 48 h, 10 µM, compound concentration 10 uM
smiles,measurement,setting,value
C[C@@H](Oc1cc(-n2cnc3ccc(OC4CCN(C)CC4)cc32)sc1C(N)=O)c1ccccc1Cl [GSK-579289A],Population Apoptotic (%),U2OS; [1],100% and 47%
same,Population Fragmented Nuclei (%),U2OS; [1],4% and 6%
same,Population Healthy Nuclei (%),U2OS; [1],78%
same,Population Hoechst High Intensity Objects (%),U2OS; [1],0%
same,Population Membrane Permeable-Phenotype (%),U2OS; [1],24% and 17%
same,Population Normal (%),U2OS; [1],100% and 99%
same,Population Pyknosed Nuclei (%),U2OS; [1],16% and 15%
same,Population Tubulin-Different-Phenotype (%),U2OS; [1],33% and 43%
same,Population Apoptotic (%),U2OS; [2],78% and 61%
same,Population Fragmented Nuclei (%),U2OS; [2],9% and 23%
same,Population Healthy Nuclei (%),U2OS; [2],64% and 47%
same,Population Hoechst High Intensity Objects (%),U2OS; [2],2% and 0%
same,Population Membrane Permeable-Phenotype (%),U2OS; [2],55% and 27%
same,Population Mitochondria Different-Phenotype (%),U2OS; [2],69% and 72%
same,Population Mitotic Cells (%),U2OS; [2],22% and 38%
same,Population Normal (%),U2OS; [2],97% and 100%
same,Population Pyknosed Nuclei (%),U2OS; [2],26% and 28%
same,Population Tubulin-Different-Phenotype (%),U2OS; [2],97% and 95%
same,Population Apoptotic (%),U2OS; [3],100% and 78%
same,Population Fragmented Nuclei (%),U2OS; [3],9% and 4%
same,Population Healthy Nuclei (%),U2OS; [3],84% and 76%
same,Population Hoechst High Intensity Objects (%),U2OS; [3],0%
same,Population Membrane Permeable-Phenotype (%),U2OS; [3],14% and 23%
same,Population Mitotic Cells (%),U2OS; [3],0% and 21%
same,Population Normal (%),U2OS; [3],100% and 99%
same,Population Pyknosed Nuclei (%),U2OS; [3],6% and 18%
same,Population Tubulin-Different-Phenotype (%),U2OS; [3],33% and 46%
same,Population Apoptotic (%),U2OS; [4],78% and 81%
same,Population Fragmented Nuclei (%),U2OS; [4],8% and 5%
same,Population Healthy Nuclei (%),U2OS; [4],41% and 52%
same,Population Hoechst High Intensity Objects (%),U2OS; [4],4% and 0%
same,Population Membrane Permeable-Phenotype (%),U2OS; [4],52% and 83%
same,Population Mitochondria Different-Phenotype (%),U2OS; [4],84% and 67%
same,Population Mitotic Cells (%),U2OS; [4],21% and 18%
same,Population Normal (%),U2OS; [4],95% and 99%
same,Population Pyknosed Nuclei (%),U2OS; [4],50% and 41%
same,Population Tubulin-Different-Phenotype (%),U2OS; [4],100% and 98%
same,Population Apoptotic (%),U2OS; [5],95% and 75%
same,Population Healthy Nuclei (%),U2OS; [5],60% and 55%
same,Population Hoechst High Intensity Objects (%),U2OS; [5],0%
same,Population Membrane Permeable-Phenotype (%),U2OS; [5],33% and 19%
same,Population Normal (%),U2OS; [5],100%
same,Population Pyknosed Nuclei (%),U2OS; [5],31% and 21%
same,Population Tubulin-Different-Phenotype (%),U2OS; [5],56% and 38%
same,Population Apoptotic (%),U2OS; [6],100% and 95%
same,Population Fragmented Nuclei (%),U2OS; [6],9% and 12%
same,Population Healthy Nuclei (%),U2OS; [6],19% and 12%
same,Population Hoechst High Intensity Objects (%),U2OS; [6],4%
same,Population Membrane Permeable-Phenotype (%),U2OS; [6],100% and 95%
same,Population Mitochondria Different-Phenotype (%),U2OS; [6],50% and 70%
same,Population Mitotic Cells (%),U2OS; [6],0% and 4%
same,Population Normal (%),U2OS; [6],95%
same,Population Pyknosed Nuclei (%),U2OS; [6],70% and 74%
same,Population Tubulin-Different-Phenotype (%),U2OS; [6],100% and 95%
same,Population Apoptotic (%),HEK-293T; [1],49% and 50%
same,Population Fragmented Nuclei (%),HEK-293T; [1],4% and 2%
same,Population Healthy Nuclei (%),HEK-293T; [1],79% and 81%
same,Population Hoechst High Intensity Objects (%),HEK-293T; [1],7% and 8%
same,Population Membrane Permeable-Phenotype (%),HEK-293T; [1],8% and 3%
same,Population Mitochondria Different-Phenotype (%),HEK-293T; [1],27% and 24%
same,Population Mitotic Cells (%),HEK-293T; [1],50%
same,Population Normal (%),HEK-293T; [1],93% and 91%
same,Population Pyknosed Nuclei (%),HEK-293T; [1],16%
same,Population Tubulin-Different-Phenotype (%),HEK-293T; [1],88% and 90%
same,Total Cell Count,HEK-293T; [1],686 and 707
same,Population Apoptotic (%),HEK-293T; [2],72% and 75%
same,Population Fragmented Nuclei (%),HEK-293T; [2],2% and 1%
same,Population Healthy Nuclei (%),HEK-293T; [2],79% and 84%
same,Population Hoechst High Intensity Objects (%),HEK-293T; [2],19% and 10%
same,Population Membrane Permeable-Phenotype (%),HEK-293T; [2],7% and 3%
same,Population Mitochondria Different-Phenotype (%),HEK-293T; [2],69% and 73%
same,Population Mitotic Cells (%),HEK-293T; [2],27% and 25%
same,Population Normal (%),HEK-293T; [2],80% and 89%
same,Population Pyknosed Nuclei (%),HEK-293T; [2],17% and 13%
same,Population Tubulin-Different-Phenotype (%),HEK-293T; [2],82% and 85%
same,Total Cell Count,HEK-293T; [2],381 and 356
same,Population Apoptotic (%),HEK-293T; [3],41% and 65%
same,Population Fragmented Nuclei (%),HEK-293T; [3],1% and 3%
same,Population Healthy Nuclei (%),HEK-293T; [3],75%
same,Population Hoechst High Intensity Objects (%),HEK-293T; [3],8% and 7%
same,Population Membrane Permeable-Phenotype (%),HEK-293T; [3],2% and 0%
same,Population Mitochondria Different-Phenotype (%),HEK-293T; [3],55% and 62%
same,Population Mitotic Cells (%),HEK-293T; [3],58% and 34%
same,Population Normal (%),HEK-293T; [3],91% and 92%
same,Population Pyknosed Nuclei (%),HEK-293T; [3],22% and 21%
same,Population Tubulin-Different-Phenotype (%),HEK-293T; [3],93% and 95%
same,Total Cell Count,HEK-293T; [3],585 and 584
same,Population Apoptotic (%),HEK-293T; [4],78% and 69%
same,Population Fragmented Nuclei (%),HEK-293T; [4],7% and 6%
same,Population Healthy Nuclei (%),HEK-293T; [4],75% and 79%
same,Population Hoechst High Intensity Objects (%),HEK-293T; [4],23% and 16%
same,Population Membrane Permeable-Phenotype (%),HEK-293T; [4],1%
same,Population Mitochondria Different-Phenotype (%),HEK-293T; [4],88% and 75%
same,Population Mitotic Cells (%),HEK-293T; [4],21% and 30%
same,Population Normal (%),HEK-293T; [4],76% and 84%
same,Population Pyknosed Nuclei (%),HEK-293T; [4],16% and 14%
same,Population Tubulin-Different-Phenotype (%),HEK-293T; [4],66% and 80%
same,Total Cell Count,HEK-293T; [4],362 and 350
same,Population Apoptotic (%),HEK-293T; [5],68% and 63%
same,Population Fragmented Nuclei (%),HEK-293T; [5],3% and 4%
same,Population Healthy Nuclei (%),HEK-293T; [5],85% and 83%
same,Population Hoechst High Intensity Objects (%),HEK-293T; [5],6% and 13%
same,Population Membrane Permeable-Phenotype (%),HEK-293T; [5],1% and 0%
same,Population Mitochondria Different-Phenotype (%),HEK-293T; [5],67%
same,Population Mitotic Cells (%),HEK-293T; [5],31% and 36%
same,Population Normal (%),HEK-293T; [5],93% and 86%
same,Population Pyknosed Nuclei (%),HEK-293T; [5],10% and 11%
same,Population Tubulin-Different-Phenotype (%),HEK-293T; [5],89% and 90%
same,Total Cell Count,HEK-293T; [5],471 and 559
same,Population Apoptotic (%),HEK-293T; [6],67% and 73%
same,Population Fragmented Nuclei (%),HEK-293T; [6],12% and 11%
same,Population Healthy Nuclei (%),HEK-293T; [6],61% and 68%
same,Population Hoechst High Intensity Objects (%),HEK-293T; [6],20% and 22%
same,Population Membrane Permeable-Phenotype (%),HEK-293T; [6],4% and 3%
same,Population Mitochondria Different-Phenotype (%),HEK-293T; [6],78% and 68%
same,Population Mitotic Cells (%),HEK-293T; [6],32% and 26%
same,Population Normal (%),HEK-293T; [6],79% and 77%
same,Population Pyknosed Nuclei (%),HEK-293T; [6],26% and 19%
same,Population Tubulin-Different-Phenotype (%),HEK-293T; [6],55% and 65%
same,Total Cell Count,HEK-293T; [6],453 and 440
same,Population Apoptotic (%),Fibroblast; [1],45% and 36%
same,Population Fragmented Nuclei (%),Fibroblast; [1],21% and 15%
same,Population Healthy Nuclei (%),Fibroblast; [1],62% and 60%
same,Population Hoechst High Intensity Objects (%),Fibroblast; [1],0%
same,Population Membrane Permeable-Phenotype (%),Fibroblast; [1],7% and 10%
same,Population Mitochondria Different-Phenotype (%),Fibroblast; [1],1% and 3%
same,Population Mitotic Cells (%),Fibroblast; [1],54% and 63%
same,Population Normal (%),Fibroblast; [1],99% and 100%
same,Population Pyknosed Nuclei (%),Fibroblast; [1],15% and 24%
same,Population Tubulin-Different-Phenotype (%),Fibroblast; [1],40% and 48%
same,Total Cell Count,Fibroblast; [1],296 and 182
same,Population Apoptotic (%),Fibroblast; [2],40% and 46%
same,Population Fragmented Nuclei (%),Fibroblast; [2],13% and 23%
same,Population Healthy Nuclei (%),Fibroblast; [2],60% and 59%
same,Population Hoechst High Intensity Objects (%),Fibroblast; [2],0%
same,Population Membrane Permeable-Phenotype (%),Fibroblast; [2],5% and 13%
same,Population Mitochondria Different-Phenotype (%),Fibroblast; [2],12% and 13%
same,Population Mitotic Cells (%),Fibroblast; [2],59% and 53%
same,Population Normal (%),Fibroblast; [2],100%
same,Population Pyknosed Nuclei (%),Fibroblast; [2],26% and 17%
same,Population Tubulin-Different-Phenotype (%),Fibroblast; [2],84% and 85%
same,Total Cell Count,Fibroblast; [2],323 and 282
same,Population Apoptotic (%),Fibroblast; [3],54% and 58%
same,Population Fragmented Nuclei (%),Fibroblast; [3],18% and 23%
same,Population Healthy Nuclei (%),Fibroblast; [3],63% and 57%
same,Population Hoechst High Intensity Objects (%),Fibroblast; [3],1% and 0%
same,Population Membrane Permeable-Phenotype (%),Fibroblast; [3],3% and 2%
same,Population Mitochondria Different-Phenotype (%),Fibroblast; [3],3% and 5%
same,Population Mitotic Cells (%),Fibroblast; [3],45% and 41%
same,Population Normal (%),Fibroblast; [3],98% and 99%
same,Population Pyknosed Nuclei (%),Fibroblast; [3],18% and 19%
same,Population Tubulin-Different-Phenotype (%),Fibroblast; [3],43% and 40%
same,Total Cell Count,Fibroblast; [3],282 and 205
same,Population Apoptotic (%),Fibroblast; [4],79% and 73%
same,Population Fragmented Nuclei (%),Fibroblast; [4],16% and 25%
same,Population Healthy Nuclei (%),Fibroblast; [4],46% and 50%
same,Population Hoechst High Intensity Objects (%),Fibroblast; [4],0%
same,Population Membrane Permeable-Phenotype (%),Fibroblast; [4],2% and 6%
same,Population Mitochondria Different-Phenotype (%),Fibroblast; [4],38% and 39%
same,Population Mitotic Cells (%),Fibroblast; [4],20% and 26%
same,Population Normal (%),Fibroblast; [4],100% and 99%
same,Population Pyknosed Nuclei (%),Fibroblast; [4],37% and 23%
same,Population Tubulin-Different-Phenotype (%),Fibroblast; [4],88% and 92%
same,Total Cell Count,Fibroblast; [4],281 and 274
same,Population Apoptotic (%),Fibroblast; [5],65% and 85%
same,Population Fragmented Nuclei (%),Fibroblast; [5],21% and 25%
same,Population Healthy Nuclei (%),Fibroblast; [5],64% and 61%
same,Population Hoechst High Intensity Objects (%),Fibroblast; [5],1% and 0%
same,Population Membrane Permeable-Phenotype (%),Fibroblast; [5],4%
same,Population Mitochondria Different-Phenotype (%),Fibroblast; [5],2% and 5%
same,Population Mitotic Cells (%),Fibroblast; [5],34% and 14%
same,Population Normal (%),Fibroblast; [5],98% and 99%
same,Population Pyknosed Nuclei (%),Fibroblast; [5],14% and 12%
same,Population Tubulin-Different-Phenotype (%),Fibroblast; [5],44% and 38%
same,Total Cell Count,Fibroblast; [5],307 and 222
same,Population Apoptotic (%),Fibroblast; [6],97% and 94%
same,Population Fragmented Nuclei (%),Fibroblast; [6],18% and 24%
same,Population Healthy Nuclei (%),Fibroblast; [6],22% and 18%
same,Population Hoechst High Intensity Objects (%),Fibroblast; [6],1% and 0%
same,Population Mitochondria Different-Phenotype (%),Fibroblast; [6],46% and 48%
same,Population Mitotic Cells (%),Fibroblast; [6],2% and 5%
same,Population Normal (%),Fibroblast; [6],98% and 99%
same,Population Pyknosed Nuclei (%),Fibroblast; [6],58% and 57%
same,Population Tubulin-Different-Phenotype (%),Fibroblast; [6],77% and 93%
same,Total Cell Count,Fibroblast; [6],199 and 171

# Source: ChEMBL document CHEMBL5303300, “EUbOPEN Chemogenomics Library - Multiplex” (2023)
